Results: ChEMBL document CHEMBL4311956, “A Qualified Success: Discovery of a New Series of ATAD2 Bromodomain Inhibitors with a Novel Binding Mode Using High-Throughput Screening and Hit Qualification” (J Med Chem, 2019)
Calls of active or inactive are those of the source. The rule behind the calls is not given here.

What was measured:
[1] = target: T1, ATPase family AAA domain-containing protein 2 (Homo sapiens, UniProt Q6PL18); test: Displacement of SGRG-K(Ac)-GG-K(Ac)-GLG-K(Ac)-GGAKRHRKV-biotin) from His6/FLAG-tagged TEV fused ATAD2 bromodomain (981 to 1121 residues) (unknown origin) expressed in Escherichia coli BL21(DE3) cells after 30 mins by TR-FRET assay
T1 sequence (Q6PL18 whole entry): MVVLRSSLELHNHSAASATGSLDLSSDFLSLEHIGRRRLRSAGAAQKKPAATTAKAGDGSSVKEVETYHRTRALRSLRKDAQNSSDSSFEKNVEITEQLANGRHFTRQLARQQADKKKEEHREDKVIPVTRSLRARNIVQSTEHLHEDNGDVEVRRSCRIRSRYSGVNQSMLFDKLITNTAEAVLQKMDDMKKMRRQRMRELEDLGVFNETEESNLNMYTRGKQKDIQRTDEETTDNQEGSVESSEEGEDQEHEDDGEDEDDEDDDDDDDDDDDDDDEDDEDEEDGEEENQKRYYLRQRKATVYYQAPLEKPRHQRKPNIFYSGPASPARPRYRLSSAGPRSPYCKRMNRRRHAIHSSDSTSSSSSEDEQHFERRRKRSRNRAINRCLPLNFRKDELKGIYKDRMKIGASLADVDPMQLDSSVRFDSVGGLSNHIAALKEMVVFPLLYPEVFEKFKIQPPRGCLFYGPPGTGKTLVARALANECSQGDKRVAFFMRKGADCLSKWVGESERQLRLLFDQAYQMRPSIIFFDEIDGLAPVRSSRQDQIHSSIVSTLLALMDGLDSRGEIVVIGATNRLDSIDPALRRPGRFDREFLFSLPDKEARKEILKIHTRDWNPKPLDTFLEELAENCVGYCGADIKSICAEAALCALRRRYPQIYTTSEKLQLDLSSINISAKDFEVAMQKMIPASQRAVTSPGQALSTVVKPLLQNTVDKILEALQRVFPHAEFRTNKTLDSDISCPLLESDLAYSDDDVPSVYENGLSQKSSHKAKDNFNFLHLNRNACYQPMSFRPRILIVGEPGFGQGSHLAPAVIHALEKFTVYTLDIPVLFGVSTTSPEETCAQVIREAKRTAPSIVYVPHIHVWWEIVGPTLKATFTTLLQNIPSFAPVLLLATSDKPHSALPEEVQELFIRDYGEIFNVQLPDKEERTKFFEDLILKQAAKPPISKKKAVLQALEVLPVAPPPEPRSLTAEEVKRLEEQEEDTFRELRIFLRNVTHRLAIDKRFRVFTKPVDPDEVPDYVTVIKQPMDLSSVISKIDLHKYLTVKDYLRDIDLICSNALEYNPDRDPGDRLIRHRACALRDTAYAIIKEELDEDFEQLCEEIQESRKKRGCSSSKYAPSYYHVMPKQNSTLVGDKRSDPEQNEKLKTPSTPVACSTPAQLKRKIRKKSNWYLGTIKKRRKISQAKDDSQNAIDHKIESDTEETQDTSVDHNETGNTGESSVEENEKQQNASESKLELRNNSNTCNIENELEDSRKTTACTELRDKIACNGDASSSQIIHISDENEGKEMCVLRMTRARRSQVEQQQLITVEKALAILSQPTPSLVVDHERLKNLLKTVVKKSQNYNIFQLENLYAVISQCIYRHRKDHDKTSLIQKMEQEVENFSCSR

[2] = target: T1, ATPase family AAA domain-containing protein 2; test: (§1) Binding affinity to His6/FLAG-tagged TEV fused ATAD2 bromodomain (950 to 1148 residues) (unknown origin) expressed in Escherichia coli BL21(DE3) cells by surface plasmon resonance
Method in brief: (§2)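 SPR screen of concentration–response up to 100 μM. Wild-type ATAD2 and a Y1021A/N1064A mutant lacking the acetyl-lysine binding motif were run in parallel. Hits were classed as binding, nonbinding or linear binding (nonsaturating response, calculated Kd above the top concentration).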

[3] = target: T2, ATPase family AAA domain-containing protein 2 (Homo sapiens) (UniProt Q6PL18); test: Binding affinity to 15N-labelled ATAD2 (981 to 1108 residues) (unknown origin) at 100 uM by 1H-15N HSQC NMR analysis
T2 sequence (whole entry): T1 sequence (Q6PL18 whole entry)
Method in brief: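 15N–1H HSQC spectra of labelled ATAD2 bromodomain recorded with and without compound at 100 μM. Binding is judged from spectral changes.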

[4] = target: T2, ATPase family AAA domain-containing protein 2 (Homo sapiens); test: Displacement of SGRG-K(Ac)-GG-K(Ac)-GLG-K(Ac)-GGAKRHRKV-biotin) from His6/FLAG-tagged TEV fused ATAD2 bromodomain (981 to 1121 residues) (unknown origin) expressed in Escherichia coli BL21(DE3) cells at 10 uM after 30 mins by TR-FRET assay relative to control
[5] = target: Bromodomain-containing protein 4 (Homo sapiens, UniProt O60885, Y97A); test: Displacement of Alexa Fluor 647 labelled ligand from His6-tagged BRD4 BD2 (1 to 477 residues)/BD1 Y97A mutant (unknown origin) after 30 mins by TR-FRET assay
Method in brief: (§3)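 BET selectivity by TR-FRET fluoroligand displacement. Uses tandem BET bromodomain constructs carrying a mutation in the non-assayed bromodomain.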

[6] = target: Bromodomain-containing protein 4 (Homo sapiens, UniProt O60885, Y390A); test: Displacement of Alexa Fluor 647 labelled ligand from His6-tagged BRD4 BD1 (1 to 477 residues)/BD2 Y390A mutant (unknown origin) after 30 mins by TR-FRET assay; method in brief: as §3
[7] = target: T2, ATPase family AAA domain-containing protein 2 (Homo sapiens); test: Displacement of SGRG-K(Ac)-GG-K(Ac)-GLG-K(Ac)-GGAKRHRKV-biotin) from His6/FLAG-tagged TEV fused ATAD2 bromodomain (981 to 1121 residues) (unknown origin) expressed in Escherichia coli BL21(DE3) cells at 100 to 300 uM after 30 mins by TR-FRET assay relative to control
[8] = target: T1, ATPase family AAA domain-containing protein 2; test: Inhibition of ATAD2 bromodomain in human HUT78 chromatin lysate after 2 hrs by bromosphere competition binding assay
Method in brief: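 Bromosphere chemoproteomic assay. Measures competitive inhibition of binding of endogenous full-length ATAD2 from Hut-78 cells.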

[9] = target: T2, ATPase family AAA domain-containing protein 2 (Homo sapiens); test: as §1; method in brief: as §2

IC50 [1] [µM]	Kd [2] [µM]	Activity [3]	inhibition [4] [%]	IC50 [5] [µM]	IC50 [6] [µM]	Activity [7] [%]	pIC50 [1]	IC50 [8] [µM]	Activity [9]	Structure (SMILES)
> 1000	–	–	–	–	–	–	–	–	–	CCC(=O)Nc1ccc(CC)c(S(=O)(=O)N2CCCCC2)c1
10	7.94	Active	58	> 50.1	> 50.1	–	–	–	–	Cc1ccc(NC(=O)CN2C(=O)NC(C)(C)C2=O)cc1S(=O)(=O)N1CCCCCC1
7.94	15.8	Active	61	> 50.1	> 50.1	–	–	–	–	Cc1ccc(NC(=O)CN2C(=O)NC3(CCc4ccccc43)C2=O)cc1S(=O)(=O)N1CCCCC1 (centres undefined)
> 1000	–	–	–	–	–	–	–	–	–	CCC(=O)Nc1ccc(C#N)c(S(=O)(=O)N2CCCCC2)c1
> 1000	–	–	–	–	–	–	–	–	–	CCC(=O)Nc1ccc(OC)c(S(=O)(=O)N2CCCCC2)c1
> 100	–	–	–	> 50.1	> 50.1	–	–	–	–	COc1ccc(NC(=O)CN2C(=O)NC(C)(C3CC3)C2=O)cc1S(=O)(=O)N1CCCCC1 (racemic)
79.4	–	–	–	–	–	45 to 55	–	–	–	CCC(=O)Nc1ccc(Cl)c(S(=O)(=O)N2CCCCC2)c1
> 1000	–	–	–	–	–	–	–	–	–	CCC(=O)Nc1ccc(F)c(S(=O)(=O)N2CCCCC2)c1
–	–	–	–	> 50.1	> 50.1	–	5.9	–	–	CC1(C2CC2)NC(=O)N(CC(=O)Nc2ccc(Cl)c(S(=O)(=O)N3CCCCC3)c2)C1=O (stereo in doubt; 19)
> 1000	–	–	–	–	–	–	–	–	–	CCC(=O)Nc1ccc(N)c(S(=O)(=O)N2CCCCC2)c1
1.26	6.31	Active	77	> 50.1	> 50.1	–	–	15.8	–	Cc1[nH]c(=O)c(C#N)c(C)c1CCC(=O)Nc1ccc(Cl)c(S(=O)(=O)N2CCCCC2)c1
> 100	–	Active	18	> 50.1	> 50.1	–	–	–	Active	Cc1ccc(NC(=O)CN2C(=O)NC(Cc3ccccc3)C2=O)cc1S(=O)(=O)N1CCCCC1 (centres undefined)
> 100	50.1	Active	27	39.8	> 50.1	–	–	–	–	O=C(CCNC(=O)c1ccccc1)Nc1ccc(Cl)c(S(=O)(=O)N2CCCCC2)c1
–	–	–	–	31.6	10	–	5.9	–	–	CC1(C2CC2)NC(=O)N(CC(=O)Nc2ccc(Cl)c(S(=O)(=O)N3CCCCC3)c2)C1=O (stereo in doubt; 18)
50.1	50.1	Active	30	> 501	> 501	–	–	–	–	Cc1ccc(NC(=O)CN2C(=O)CN(C)C2=O)cc1S(=O)(=O)N1CCCCC1
–	–	Active	79	–	–	–	–	–	–	CC1(C2CC2)NC(=O)N(CC(=O)Nc2ccc(Cl)c(S(=O)(=O)N3CCCCC3)c2)C1=O (racemic) [listing 1 of 2 here]

IC50 [1] [µM]	Kd [2] [µM]	Activity [3]	inhibition [4] [%]	IC50 [5] [µM]	IC50 [6] [µM]	Activity [7] [%]	pIC50 [1]	IC50 [8] [µM]	Activity [9]	Structure (SMILES)
5.01	7.94	Active	52	> 50.1	> 50.1	–	–	–	–	CN(C)S(=O)(=O)c1cc(NC(=O)CN2C(=O)NC3(CCCc4ccccc43)C2=O)ccc1Cl (centres undefined)
10	12.6	Active	33	> 50.1	5.01	–	–	–	–	Cc1ccc(C2(C)NC(=O)N(CC(=O)Nc3ccc(C)c(S(=O)(=O)N4CCCCC4)c3)C2=O)cc1 (centres undefined)
> 100	–	Active	29	> 50.1	> 50.1	–	–	–	Active	O=C(CNC(=O)C1CCCCC1)Nc1ccc(Cl)c(S(=O)(=O)N2CCCCC2)c1
12.6	20	Active	52	> 50.1	> 50.1	–	–	–	–	Cc1ccc(NC(=O)CN2C(=O)NC(C)(C3CC3)C2=O)cc1S(=O)(=O)N1CCCCC1 (centres undefined)
10	–	–	–	25.1	> 50.1	–	–	–	–	CC1(C2CC2)NC(=O)N(CC(=O)Nc2ccc(C(F)(F)F)c(S(=O)(=O)N3CCCCC3)c2)C1=O (racemic)
1.26	2	–	–	50.1	> 50.1	–	–	15.8	–	CC1(C2CC2)NC(=O)N(CC(=O)Nc2ccc(Cl)c(S(=O)(=O)N3CCCCC3)c2)C1=O (racemic) [listing 2 of 2 here]
> 100	–	–	–	31.6	> 50.1	–	–	–	–	CC1(C2CC2)NC(=O)N(CC(=O)Nc2cccc(S(=O)(=O)N3CCCCC3)c2)C1=O (racemic)
> 1000	–	–	–	–	–	–	–	–	–	CCC(=O)Nc1ccc(O)c(S(=O)(=O)N2CCCCC2)c1
> 1000	–	–	–	–	–	–	–	–	–	CCC(=O)Nc1ccc(C(F)(F)F)c(S(=O)(=O)N2CCCCC2)c1
10	15.8	Active	30 to 40	> 50.1	> 50.1	–	–	–	–	CSCCC1NC(=O)N(CC(=O)Nc2ccc(Cl)c(S(=O)(=O)N3CCOCC3)c2)C1=O (centres undefined)
10	15.8	Active	47	> 50.1	> 50.1	–	–	–	–	O=C(CCNC1=NS(=O)(=O)c2ccccc21)Nc1ccc(Cl)c(S(=O)(=O)N2CCCC2)c1
31.6	50.1	Active	29	39.8	> 501	–	–	–	–	CCN(CC)S(=O)(=O)c1cc(NC(=O)CN2C(=O)NC(C)(c3ccccc3)C2=O)ccc1C (centres undefined)
12.6	31.6	Active	39	> 50.1	> 50.1	–	–	39.8	–	Cc1ccccc1C(=O)NCC(=O)Nc1ccc(C)c(S(=O)(=O)N2CCCCCC2)c1
3.16	–	Active	48	> 50.1	> 50.1	–	–	–	Active	O=C(CN1C(=O)NC(CCc2ccccc2)C1=O)Nc1ccc(Cl)c(S(=O)(=O)N2CCCCC2)c1 (centres undefined)
15.8	–	–	–	–	–	–	–	–	–	CCC(=O)Nc1ccc(Br)c(S(=O)(=O)N2CCCCC2)c1
